{
  "source": "paper PMC6997517",
  "about": "(EBioMedicine, 2020)",
  "key": {"TLR3 [1]": {"tested_on": "TLR3", "experiment": "Cytokine ELISA, poly", "type": "cell-based, mouse", "settings": "mBMDMs, poly(I:C)", "outline": "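Bone marrow flushed from femurs and tibiae of C57BL/6J mice (6–7 weeks). Cultured in DMEM/10% FBS with M-CSF (25 ng/ml) for 3–4 days, detached with trypsin-EDTA, replated, and used 24 h later. Seeded and grown overnight, stimulated with poly(I:C) plus test compound. Secreted IFN-β measured after 24 h by mouse IFN-β ELISA.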"}, "TLR4 [2]": {"tested_on": "TLR4", "experiment": "Quantitative RT-PCR, LPS-stimulated RAW264.7 cells", "type": "cell-based, murine", "settings": "TIP3 50 μM 1 h before LPS 100 ng/ml, 3 h; normalized to β-actin", "outline": "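Total RNA isolated with TRIzol and reverse-transcribed to cDNA. qPCR run with SYBR Green and gene-specific primers (reference genes β-actin and Gapdh). Relative expression calculated by the ΔΔCt method.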"}, "TLR3 [3]": {"tested_on": "TLR3", "experiment": "Cytokine ELISA, poly", "type": "cell-based, murine", "settings": "24 h", "outline": "(§1)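 RAW264.7 cells seeded at 2 × 10^5/well (96-well) or 5 × 10^5/well (24-well), grown overnight, then treated with test compound. Stimulus: poly(I:C), CpG-ODN (15), FSL-1 (16) or R848 (17). Supernatant cytokines read after 24 h by mouse ELISA kits (IFN-β, IL-6, TNF-α). Cells kept at 37 °C, 5% CO2.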"}, "[4]": {"tested_on": "lupus-prone mice (MRL/lpr)", "experiment": "SLE model, MRL/lpr mice", "type": "in vivo, mouse (MRL/lpr)", "settings": "10 nmol/g i.p. daily, 20 days"}, "TLR2/6": {"tested_on": "TLR2/6", "experiment": "TNF-α secretion, FSL-1-stimulated RAW264.7 cells", "type": "cell-based, murine", "settings": "TIP3 at 50 μM", "outline": "as §1"}, "[5]": {"tested_on": "TLR4-mediated NLRP3 inflammasome", "experiment": "NLRP3 inflammasome activation, IL-1β secretion, LPS-primed THP-1 cells", "type": "cell-based, human", "settings": "THP-1 primed with LPS, activated with Nigericin; n ≥ 3"}, "TLR4 [6]": {"tested_on": "TLR4", "experiment": "NO secretion assay, LPS-stimulated mBMDMs", "type": "cell-based, mouse", "outline": "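Bone marrow macrophages from C57BL/6J femurs/tibiae, differentiated with M-CSF (25 ng/ml) for 3–4 days and replated 24 h before use. Seeded at 2 × 10^5/well, grown overnight. Pretreated with test compound for 1 h, then co-treated with LPS. Extracellular NO in supernatant measured with a nitric oxide detection kit by absorbance at 550 nm.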"}, "[7]": {"tested_on": "TLR4 (HEK-Blue™ hTLR4 cells)", "experiment": "SEAP activity assay", "type": "cell-based, human", "settings": "LPS-stimulated; absorbance at 620 nm; n ≥ 3", "outline": "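Seeded at 2 × 10^5/well (24-well) and grown overnight, then treated with a range of test-compound concentrations with or without LPS. Supernatants heat-treated at 65 °C for 10 min. SEAP (NF-κB reporter) detected with HEK-Blue detection medium.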"}, "[8]": {"tested_on": "mice with IMQ-induced psoriasis-like disease", "experiment": "Imiquimod", "type": "in vivo, mouse (C57BL/6)", "outline": "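C57BL/6 mice (6–7 weeks, specific-pathogen-free) given 62·5 mg of 5% imiquimod cream topically for 5 consecutive days; controls left untreated. Test compound (10 or 50 nmol/g) or PBS given daily, and methotrexate (10 μg/g) as reference, all starting 1 day before the cream. Mice killed after 5 days. Back-skin severity scored on a PASI-based scale.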"}, "hMNCs": {"tested_on": "hMNCs", "experiment": "Cell viability, hMNCs", "type": "cell-based, human"}, "TLR4 [9]": {"tested_on": "TLR4", "experiment": "NO secretion assay, LPS-stimulated RAW264.7 cells", "type": "cell-based, murine", "settings": "absorbance at 550 nm", "outline": "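RAW264.7 cells seeded at 2 × 10^5/well in 96-well format and grown overnight. After treatment with test compound and LPS, nitric oxide in the culture medium was quantified with a colourimetric NO detection kit.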"}, "TLR4 [10]": {"tested_on": "TLR4", "experiment": "Cytokine ELISA, LPS-stimulated mBMDMs", "type": "cell-based, mouse", "settings": "TIP3 1 h, then LPS 24 h", "outline": "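Bone marrow flushed from femurs and tibiae of 6–7-week-old C57BL/6J mice, then differentiated with M-CSF (25 ng/ml) for 3–4 days. Cells harvested with trypsin-EDTA and replated; experiments run after 24 h. Cells pretreated with test compound for 1 h, then co-treated with LPS for 24 h. Secreted IL-6 and TNF-α measured by mouse ELISA kits.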"}, "TLR4 [11]": {"tested_on": "TLR4", "experiment": "Western blot, LPS-stimulated RAW264.7 cells", "type": "cell-based, murine", "outline": "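Total protein extracted with M-PER reagent and quantified by BCA. Membranes incubated with primary antibodies overnight at 4 °C, washed in PBS/0·1% Tween 20, then HRP-conjugated secondary (1:1000) for 2 h. Bands detected by enhanced chemiluminescence, with β-actin as loading reference.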"}, "TLR3 [12]": {"tested_on": "TLR3", "experiment": "Cytokine ELISA, poly", "type": "cell-based, human", "settings": "hMNCs, poly(I:C)", "outline": "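Commercial human mononuclear cells kept in RPMI 1640 (2·05 mM L-glutamine, 10% FBS, penicillin/streptomycin). Seeded at 2 × 10^5/well and grown overnight. Stimulated with LPS or poly(I:C) alongside test compound. After 24 h, supernatant IL-6 and TNF-α measured by human sandwich ELISA.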"}, "[13]": {"tested_on": "TNFR-mediated NLRP3 inflammasome", "experiment": "NLRP3 inflammasome activation, IL-1β secretion, TNF-α-primed THP-1 cells", "type": "cell-based", "settings": "THP-1 primed with recombinant human TNF-α, activated with Nigericin"}, "RAW264.7 cells": {"tested_on": "RAW264.7 cells", "experiment": "MTT cell viability, RAW264.7 cells", "type": "cell-based, murine", "settings": "50 μM", "outline": "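MTT colourimetric viability assay. HEK-Blue hTLR4 cells (high-glucose DMEM, 10% FBS, normocin) seeded at 5 × 10^4/well. RAW264.7 cells seeded at 2 × 10^5/well. Both grown overnight before exposure to test compound.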"}},
  "data": [
    {"sequence": "DYDVCVCH [TIP3]", "values": [
      {"measurement": "TLR3-mediated IFN-β secretion", "setting": "TLR3 [1]", "result": "suppressed"},
      {"measurement": "Cxcl-10 mRNA expression", "setting": "TLR4 [2]", "result": "significantly inhibited the mRNA expression"},
      {"measurement": "Ifn-β mRNA expression", "setting": "TLR4 [2]", "result": "significantly inhibited the mRNA expression"},
      {"measurement": "Il-1β mRNA expression", "setting": "TLR4 [2]", "result": "significantly inhibited the mRNA expression"},
      {"measurement": "Il-6 mRNA expression", "setting": "TLR4 [2]", "result": "significantly inhibited the mRNA expression"},
      {"measurement": "Tnf-α mRNA expression", "setting": "TLR4 [2]", "result": "significantly inhibited the mRNA expression"},
      {"measurement": "poly(I:C)-induced IFN-α secretion", "setting": "TLR3 [3]", "result": "also inhibited"},
      {"measurement": "poly(I:C)-induced IFN-β secretion", "setting": "TLR3 [3]", "result": "also inhibited"},
      {"measurement": "poly(I:C)-induced IL-6 secretion", "setting": "TLR3 [3]", "result": "also inhibited"},
      {"measurement": "TLR3-mediated TNF-α secretion", "setting": "TLR3 [3]; poly(I:C)", "result": "significantly diminished the TLR3-mediated TNF-α secretion in a dose-dependent manner"},
      {"measurement": "complement C4", "setting": "[4]", "result": "the levels of complement components C4 and C3 were recovered"},
      {"measurement": "dsDNA autoantibodies", "setting": "[4]; ELISA", "result": "remained low"},
      {"measurement": "serum C3 complement", "setting": "[4]; ELISA", "result": "found to recover"},
      {"measurement": "urine albumin", "setting": "[4]; ELISA", "result": "reduced by TIP3 treatment"},
      {"measurement": "lymphoid expansion and spleen volume", "setting": "[4]; vs vehicle", "result": "reducing the lymphoid expansion and the spleen volume"},
      {"measurement": "TNF-α secretion mediated by TLR2/6", "setting": "TLR2/6", "result": "somewhat weak inhibition"},
      {"measurement": "IL-1β secretion", "setting": "[5]", "result": "dose-dependently inhibits IL-1β secretion in LPS-primed cells"},
      {"measurement": "LPS-induced extracellular NO", "setting": "TLR4 [6]", "result": "significant reduction"},
      {"measurement": "inhibition of LPS-induced SEAP activity (NF-κB)", "setting": "[7]", "result": "hampered the LPS-induced SEAP activity in a dose-dependent manner"},
      {"measurement": "effect relative to MTX", "setting": "[8]; TIP3 10 nmol/g vs MTX 10 μg/g", "result": "relatively weaker effect than did the MTX-treated group"},
      {"measurement": "spleen weight", "setting": "[8]; TIP3 50 nmol/g i.p.", "result": "significantly decreasing the spleen weight (almost to the weight of normal murine spleen)"},
      {"measurement": "body weight", "setting": "[8]; TIP3 50 nmol/g i.p., vs MTX and TIP3 10 nmol/g", "result": "underwent a weight loss as compared to the MTX- and TIP3 (10 nmol/g)-treated groups"},
      {"measurement": "inflammation severity of back skin", "setting": "[8]; TIP3 10 or 50 nmol/g daily", "result": "reversal of inflammation severity"},
      {"measurement": "PASI score", "setting": "[8]; TIP3 10 or 50 nmol/g i.p.", "result": "did not significantly reduce the PASI score starting from day 2"},
      {"measurement": "splenomegaly", "setting": "[8]; TIP3 10 or 50 nmol/g i.p.", "result": "remarkably prevented splenomegaly in a dose-dependent manner"},
      {"measurement": "cell viability", "setting": "hMNCs", "result": "substantial reproducible outcomes were observed in terms of cell viability"},
      {"measurement": "LPS-induced extracellular NO secretion", "setting": "TLR4 [9]", "result": "represses the LPS-induced extracellular secretion of NO"},
      {"measurement": "TLR4-mediated IL-6 secretion", "setting": "TLR4 [10]", "result": "suppressed the TLR4-mediated secretion of IL-6"},
      {"measurement": "TLR4-mediated TNF-α secretion", "setting": "TLR4 [10]", "result": "suppressed the TLR4-mediated secretion of IL-6 and TNF-α"},
      {"measurement": "ATF3 expression", "setting": "TLR4 [11]", "result": "hindered the LPS-induced expression of activating transcription factor 3 (ATF3)"},
      {"measurement": "COX2 expression", "setting": "TLR4 [11]", "result": "represses the LPS-induced extracellular secretion of NO and the expression of iNOS and COX2 in a dose-dependent manner"},
      {"measurement": "Iκ-Bα degradation", "setting": "TLR4 [11]", "result": "inhibiting Iκ-Bα degradation"},
      {"measurement": "iNOS expression", "setting": "TLR4 [11]", "result": "represses the LPS-induced extracellular secretion of NO and the expression of iNOS and COX2 in a dose-dependent manner"},
      {"measurement": "phosphorylation of ERK", "setting": "TLR4 [11]", "result": "inhibiting the phosphorylation of c-Jun N-terminal kinase (JNK), p38 MAPK, extracellular signal–regulated kinase (ERK)"},
      {"measurement": "phosphorylation of IRF3 (p-IRF3)", "setting": "TLR4 [11]", "result": "inhibiting Iκ-Bα degradation, and phosphorylation of the p65 subunit of NF-κB, and IRF3"},
      {"measurement": "phosphorylation of JNK", "setting": "TLR4 [11]", "result": "inhibiting the phosphorylation of c-Jun N-terminal kinase (JNK)"},
      {"measurement": "phosphorylation of p38", "setting": "TLR4 [11]", "result": "inhibiting the phosphorylation of c-Jun N-terminal kinase (JNK), p38 MAPK"},
      {"measurement": "phosphorylation of p65 subunit of NF-κB (p-p65)", "setting": "TLR4 [11]", "result": "inhibiting Iκ-Bα degradation, and phosphorylation of the p65 subunit of NF-κB"},
      {"measurement": "TLR3-mediated TNF-α secretion", "setting": "TLR3 [12]", "result": "significantly inhibited"},
      {"measurement": "IL-1β secretion", "setting": "[13]", "result": "not in the TNF-α-primed cells"},
      {"measurement": "cell viability / toxicity", "setting": "RAW264.7 cells", "result": "did not have any toxic effects"}
    ]}
  ]
}
